Source: the RNAGym collection of RNA variant scans (doi:10.1126/science.aae0568)
This sample holds only a part of the variants without activity.

B1: tRNA (parent)
chain: GUUCCGUUGGCGUAAUGGUAACGCGUCUCCCUCCUAAGGAGAAGACUGCGGGUUCGAGUCCCGUACGGAACG

Variants of: B1
Assay: yeast fitness relative to wild type (ratio to wild type); higher = fitter; tRNA-Arg(CCU), competitive growth, 37 C, YPD
Summary of the method: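 Changes in genotype frequencies gave Darwinian fitness relative to wild type. Frequencies were read by 100-nucleotide paired-end sequencing of gene amplicons before and after pooled Saccharomyces cerevisiae strains, carrying tRNA-Arg(CCU) gene variants at the native locus, were competed in YPD at 37°C for 24 hours in six replicates. A genotype was kept only with ≥ 100 starting reads, and estimates < 0.5 were set to 0.5.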

Row | Variant | yeast fitness
1 | U8C C24U A65C | 0.59
2 | G9A C11A C30G C46U | ≤ 0.5
3 | U8G G17A A20C C22G C29G C34G A70G | ≤ 0.5
4 | U8A C27A A37U G67U | 0.612
5 | U8C G9A C22G U32G C49G C55G | ≤ 0.5
6 | U8A G48C | 0.761
7 | U8C G12A G48C | 0.675
8 | U8A U19A G50C | ≤ 0.5
9 | G9A A14U A21U A69C | 0.755
10 | G9A A14U C29G C34A G63A | ≤ 0.5
11 | U8G U54G G56C | ≤ 0.5
12 | U8G U26A C66U G67C | 0.847
13 | U8C A21G U28C | 0.637
14 | U8A C31G C34U C55U G58A C61U | ≤ 0.5
15 | U8A G38C G48A | ≤ 0.5
16 | U8C C31U A45C U47C | ≤ 0.5
17 | G9A C11A A20U C61U | 0.559
18 | G9A A15U C33G G39A C62A | ≤ 0.5
19 | U8G C11U G48A A69U | ≤ 0.5
20 | U8A A40G C61G | ≤ 0.5
21 | U8C G50A A70U | 0.736
22 | U8A A36U C55G U59C | 0.579
23 | U8C U26A C27A | ≤ 0.5
24 | G9A A21G C62U G63C A70C | 0.52

Row | Variant | yeast fitness
25 | U8A A43G | 0.742
26 | U8A C30U G63A | ≤ 0.5
27 | U8G A14U G50A A57U A70G | ≤ 0.5
28 | G9A C11A U35C G50C | ≤ 0.5
29 | U8A A14G C46U G50C C55U A57U C62G A70U | ≤ 0.5
30 | U8G C49U C55U | 0.549
31 | U8C C22A A36C C55G A65G C66G | ≤ 0.5
32 | U8C U16A U19A C22U U28C | ≤ 0.5
33 | U8C G63C | 0.778
34 | U8C C22G C60A | 0.609
35 | U8G A57C | ≤ 0.5
36 | U8C G17A C46A A65G | ≤ 0.5
37 | U8A G68C | 0.661
38 | G9A C11A A40U G48C C55U C61G | ≤ 0.5
39 | U8C U47A | 0.937
40 | U8G C49G U53C C60A A69U | ≤ 0.5
41 | U8C C11U G18A A20U C22G C31G | ≤ 0.5
42 | U8A A20C U35A G38C A69U | 0.597
43 | G9A C11G U19C A20G G56A C60G | ≤ 0.5
44 | U8C A37G G50A A69U | ≤ 0.5
45 | U8G C49U | 0.668
46 | U8C A21U | 0.802
47 | U8C C29G C30U C46U G48A | ≤ 0.5
48 | G9A C11A G44C | ≤ 0.5

Row | Variant | yeast fitness
49 | U8G G51A A65U | ≤ 0.5
50 | U8G C27A | 0.564
51 | U8G G56A | 0.568
52 | U8A G18A U32A G58A | ≤ 0.5
53 | U8A C34U C55G | ≤ 0.5
54 | U8C U26G C30U A40G | ≤ 0.5
55 | G9A A40G | 0.918
56 | G9A A40C | 0.881
57 | U8A G18C C24A U32C A70U | ≤ 0.5
58 | G9A A42U U59A G67C | ≤ 0.5
59 | G9A A20C | 0.871
60 | U8C G12A A65G | 0.615
61 | U7G U35A C49G C60A | ≤ 0.5
62 | G9A A21U A36G A40C A69U | ≤ 0.5
63 | U8G G10A C11G U19G A40G C55U C60U | 0.511
64 | U8C A14U | 0.805
65 | U8C G18C | 0.684
66 | U8C C24G G38C U53G | 0.635
67 | U8A G18C C24A U32C G52C G56A | ≤ 0.5
68 | G9A A15U C31G U53A C55U A57C C60G G67C | ≤ 0.5
69 | U8C A14C C24G G68A | ≤ 0.5
70 | U8C C30G C31G | 0.58
71 | U8C C24A C49U | ≤ 0.5
72 | U8G C34U A40G C46A | ≤ 0.5

Row | Variant | yeast fitness
73 | U8C U28G A40U | 0.588
74 | U8A C66A | 0.568
75 | U8A C29A | ≤ 0.5
76 | U8C A14C C55U C61G C62G | ≤ 0.5
77 | U8C G18A G23C C31G G38C G41A | 0.635
78 | U8C A14G G56C | ≤ 0.5
79 | U8A G10C C29A A40U C55G | 0.533
80 | U8A A21G C27U G52C | ≤ 0.5
81 | U8C A15G U16A C46U U54C | 0.601
82 | U8C U16A A21C C24G A37U C55U | ≤ 0.5
83 | U8C A37G | 0.657
84 | U8C G9A A42G G58U | ≤ 0.5
85 | U8C G25C C31U A69C | ≤ 0.5
86 | U8G G18A G50C A65U | 0.513
87 | U8C A36U | 0.647
88 | U7G U28C G41C G58C | ≤ 0.5
89 | U8G A20G | 0.544
90 | G9A C11G U13G G23C C34U C55U | ≤ 0.5
91 | U8C G41A A65G | 0.63
92 | U8C C55U | 0.754
93 | U8C C55G | 0.671
94 | U8G G41A C60G | ≤ 0.5
95 | U8A A14G C49G | 0.538
96 | U8A C55U G68A | 0.578

Row | Variant | yeast fitness
97 | U8A C49U A69U | 0.537
98 | U8A C24U C31G | ≤ 0.5
99 | U8A C24G G48C C49U U64A | ≤ 0.5
100 | U8A G12A A14C C60U G67C | ≤ 0.5
101 | U8A C22G | 0.7
102 | U8C A40U A69U | 0.75
103 | U8A U54A C55U G68A A69U | 0.507
104 | U7G U8C A70U | 0.588
105 | U8C G9A G12A | 0.529
106 | U8A C31G | 0.679
107 | U8C C55U G58A | ≤ 0.5
108 | U8G U47A | 0.602
109 | U8A G10A A69U | 0.542
110 | U8G A20U G44C | 0.558
111 | U8C C22A C33G G39C C46U C66U | 0.536
112 | U8A A20U A70C | 0.56
113 | U8A U26C G38A | ≤ 0.5
114 | U8C U47C U59A A70G | ≤ 0.5
115 | U8A C30G | ≤ 0.5
116 | U8A C30U | 0.665
117 | U8A G12A C33U A65U | 0.562
118 | U8A A20U A21U G25A A43U | 0.584
119 | U8G U16C A21U C22A U28G | ≤ 0.5
120 | G9A C11G U19C C55A | ≤ 0.5

Row | Variant | yeast fitness
121 | G9A A45U A70U | 1.01
122 | U8C C27G A42G | ≤ 0.5
123 | U8G G10C A40C | ≤ 0.5
124 | G9A A14G C29G | ≤ 0.5
125 | U8A U13A G48C | 0.516
126 | G9A A14U A21C | 0.577
127 | U8G G67U | 0.583
128 | U8G C24U C29G C31A A45G C61U A65C G67A G68A | ≤ 0.5
129 | U8A U19C C31A U35G A43G U47C G52C G67A | 0.575
130 | U8C U19C G23C U53C | ≤ 0.5
131 | U8A C11A C24U G67C | ≤ 0.5
132 | U8C C49G | 1.01
133 | U8G G17A C31A C66U | ≤ 0.5
134 | U8A C31U A69C | 0.557
135 | U8A C11U G25A C33A A40U | ≤ 0.5
136 | U7G U35A A43C | 0.532
137 | U8G A20G A37G A43G A70U | ≤ 0.5
138 | U8A G9A A36C C61G G67C | 0.797
139 | U8A A20C U35A G38C | ≤ 0.5
140 | U8G G25A A70C | 0.544
141 | U8C G9C A21C C24G G38A | 0.74
142 | U8G A15C U28A | ≤ 0.5
143 | G9A A40G U64C | 0.722
144 | U8C U13C C24A A37G | 0.761

Row | Variant | yeast fitness
145 | U8G A21U G68C | ≤ 0.5
146 | U8C A36G G39C C49U U54G | ≤ 0.5
147 | U8C C24G A57G | ≤ 0.5
148 | U8C G12C A70C | 0.686
149 | U8A U16A C29G A40G A42G C46G A65U | ≤ 0.5
150 | U8A C34U G67A A69G | 0.568
151 | U8A A40U A70C | 0.547
152 | U8A A43U C55U | 0.537
153 | U8A U13A | 0.606
154 | U8C C22A A42U U54C C66G | ≤ 0.5
155 | U8A C22G C46G C66U | 0.567
156 | U8C U35C | 0.899
157 | U8C G9A G12A C60U | ≤ 0.5
158 | U8C A15U G25A C34G G58C | ≤ 0.5
159 | U8G G23C | ≤ 0.5
160 | U8C G17C U26C C34A A45C G48A | ≤ 0.5
161 | G9A A14G A20C A42C | ≤ 0.5
162 | U8C G25C G38C C49U A57U C66A | ≤ 0.5
163 | U8A C11A C31G | ≤ 0.5
164 | U8G C30U A45G C60A C66U | ≤ 0.5
165 | U7G U13C C31U | 0.903
166 | U8C C46U G51C | ≤ 0.5
167 | U8C C11U C22G C55G G63C | ≤ 0.5
